Data published in ChEMBL document CHEMBL4024768, “Discovery and Optimization of Thiazolidinyl and Pyrrolidinyl Derivatives as Inhaled PDE4 Inhibitors for Respiratory Diseases” (J Med Chem, 2017).
Activity calls are given as the source filed them. The rule behind the calls is not given here.

Columns and labels:
[1] = molecular target: T1, Amine oxidase [flavin-containing] A (Homo sapiens, UniProt P21397); assay: Binding affinity to human monoamine oxidase A at 1 uM
T1 sequence (P21397 whole entry): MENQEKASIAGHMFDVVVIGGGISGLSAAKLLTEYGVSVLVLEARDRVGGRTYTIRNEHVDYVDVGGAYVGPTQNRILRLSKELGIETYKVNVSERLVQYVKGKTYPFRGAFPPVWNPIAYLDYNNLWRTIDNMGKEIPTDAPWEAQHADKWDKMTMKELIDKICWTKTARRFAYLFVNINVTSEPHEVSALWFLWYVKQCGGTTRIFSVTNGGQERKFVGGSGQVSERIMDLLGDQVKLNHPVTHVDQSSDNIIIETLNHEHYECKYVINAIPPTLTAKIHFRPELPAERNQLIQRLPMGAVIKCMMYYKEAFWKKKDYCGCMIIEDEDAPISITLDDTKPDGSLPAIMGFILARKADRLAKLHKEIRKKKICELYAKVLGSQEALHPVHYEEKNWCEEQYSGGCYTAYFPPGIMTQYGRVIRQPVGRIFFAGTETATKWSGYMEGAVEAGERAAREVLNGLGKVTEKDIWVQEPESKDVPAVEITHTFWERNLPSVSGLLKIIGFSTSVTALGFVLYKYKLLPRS
Summary of the method: (§1)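 Off-target screening panel of about 400 receptors, enzymes and ion channels, run at 1 μM. Result expressed as % binding.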

[2] = molecular target: High affinity 3',5'-cyclic-AMP phosphodiesterase 7A (Homo sapiens, UniProt Q13946); assay: Inhibition of human recombinant PDE7A expressed insect sf9 cells by radiometric assay
Sequence of High affinity 3',5'-cyclic-AMP phosphodiesterase 7A (Q13946 whole entry): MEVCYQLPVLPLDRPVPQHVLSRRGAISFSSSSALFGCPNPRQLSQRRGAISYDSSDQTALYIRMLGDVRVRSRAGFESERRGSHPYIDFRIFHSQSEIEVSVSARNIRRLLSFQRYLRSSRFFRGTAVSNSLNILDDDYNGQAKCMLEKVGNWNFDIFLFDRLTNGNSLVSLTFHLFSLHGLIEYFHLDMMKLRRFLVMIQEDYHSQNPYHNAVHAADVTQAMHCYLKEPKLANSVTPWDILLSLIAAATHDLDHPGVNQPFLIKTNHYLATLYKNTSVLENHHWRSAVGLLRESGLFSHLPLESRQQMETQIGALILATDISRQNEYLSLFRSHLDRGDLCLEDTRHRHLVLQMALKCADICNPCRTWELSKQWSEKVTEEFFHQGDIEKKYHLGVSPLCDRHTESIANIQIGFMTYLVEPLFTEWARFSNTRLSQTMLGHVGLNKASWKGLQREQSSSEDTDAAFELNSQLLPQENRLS
Summary of the method: (§2)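 Human recombinant PDEs expressed in Sf9 cells, except PDE6 purified from bovine retina. Radiometric two-step method, modified from Thompson and Appleman. Five concentrations in duplicate, starting at 30 μM with 1:10 serial dilution, 1% final DMSO.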

[3] = molecular target: T2, Sterol O-acyltransferase 1 (Rattus norvegicus) (UniProt O70536); assay: Binding affinity to rat hepatic Acyl CoA-cholesterol acyltransferase at 1 uM; summary of the method: as §1
T2 sequence (whole entry): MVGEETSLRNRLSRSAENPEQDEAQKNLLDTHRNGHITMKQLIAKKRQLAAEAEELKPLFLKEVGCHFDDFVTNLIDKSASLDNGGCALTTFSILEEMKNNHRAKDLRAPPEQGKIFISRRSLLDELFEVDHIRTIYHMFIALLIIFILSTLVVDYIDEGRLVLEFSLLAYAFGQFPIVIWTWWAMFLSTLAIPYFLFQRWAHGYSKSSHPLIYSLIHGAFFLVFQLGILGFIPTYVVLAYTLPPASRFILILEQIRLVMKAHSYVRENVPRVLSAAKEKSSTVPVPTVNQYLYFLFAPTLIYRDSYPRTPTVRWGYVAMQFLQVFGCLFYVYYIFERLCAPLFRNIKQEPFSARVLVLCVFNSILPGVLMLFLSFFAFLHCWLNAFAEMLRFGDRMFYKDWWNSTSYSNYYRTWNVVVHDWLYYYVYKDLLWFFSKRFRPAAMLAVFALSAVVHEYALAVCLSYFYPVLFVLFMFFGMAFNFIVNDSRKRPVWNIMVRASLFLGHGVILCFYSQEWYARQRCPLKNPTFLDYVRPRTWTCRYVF

[4] = molecular target: Dual 3',5'-cyclic-AMP and -GMP phosphodiesterase 11A (Homo sapiens, UniProt Q9HCR9); assay: Inhibition of human recombinant PDE11A4 expressed insect sf9 cells by radiometric assay; summary of the method: as §2
Sequence of Dual 3',5'-cyclic-AMP and -GMP phosphodiesterase 11A (Q9HCR9 whole entry): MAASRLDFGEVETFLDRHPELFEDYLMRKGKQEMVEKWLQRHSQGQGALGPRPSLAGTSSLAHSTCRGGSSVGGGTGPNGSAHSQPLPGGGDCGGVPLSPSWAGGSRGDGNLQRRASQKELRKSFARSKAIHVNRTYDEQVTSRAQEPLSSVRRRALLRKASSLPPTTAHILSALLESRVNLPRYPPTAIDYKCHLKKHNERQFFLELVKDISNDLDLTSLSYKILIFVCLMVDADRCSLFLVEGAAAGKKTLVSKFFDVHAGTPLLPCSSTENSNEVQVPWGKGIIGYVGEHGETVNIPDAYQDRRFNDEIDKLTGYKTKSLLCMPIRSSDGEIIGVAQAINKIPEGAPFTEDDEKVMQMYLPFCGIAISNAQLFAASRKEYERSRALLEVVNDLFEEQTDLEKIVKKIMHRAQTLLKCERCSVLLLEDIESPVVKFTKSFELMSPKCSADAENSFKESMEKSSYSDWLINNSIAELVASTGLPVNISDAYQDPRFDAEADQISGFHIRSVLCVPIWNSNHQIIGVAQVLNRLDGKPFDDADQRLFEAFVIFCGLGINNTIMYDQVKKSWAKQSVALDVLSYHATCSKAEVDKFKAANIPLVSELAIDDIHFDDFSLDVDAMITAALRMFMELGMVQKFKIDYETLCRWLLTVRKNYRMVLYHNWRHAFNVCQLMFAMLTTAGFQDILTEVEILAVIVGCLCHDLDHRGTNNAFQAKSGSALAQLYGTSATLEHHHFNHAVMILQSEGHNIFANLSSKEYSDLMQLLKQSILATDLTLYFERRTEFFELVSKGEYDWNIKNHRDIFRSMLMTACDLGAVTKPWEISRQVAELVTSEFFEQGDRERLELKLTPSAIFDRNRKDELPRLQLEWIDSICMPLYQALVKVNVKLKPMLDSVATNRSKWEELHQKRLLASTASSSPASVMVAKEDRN

[5] = molecular target: cGMP-specific 3',5'-cyclic phosphodiesterase (Homo sapiens, UniProt O76074); assay: Inhibition of human recombinant PDE5A expressed insect sf9 cells by radiometric assay; summary of the method: as §2
Plasma = assay: AUClast in Sprague-Dawley rat plasma at 1 umol/kg, it administered as micronized powder measured up to 24 hrs post dose by electrospray LC-MS analysis; format: ADME, cell-free; conditions: inhaled_or_intranasal
Summary of the method: (§3)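 Sprague-Dawley rats (250−400 g) dosed intratracheally with micronized dry powder blended with coarse lactose, delivered by insufflator under isoflurane anaesthesia. Blood collected in heparinized tubes and spun at 1200g for 15 min. Lung sampled at 0.25, 1, 2, 4, 8, 16 and 24 h, n = 3 per time point.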

[6] = Drug metabolism in human hepatocytes assessed as (S)-1-(3-(dimethylcarbamoyl)phenylsulfonyl)pyrrolidine-2-carboxylic acid metabolite formation at 10 uM after 60 mins by LC-MS/MS analysis; format: ADME, cell-based, Hepatocyte; conditions: 1 h
Summary of the method: (§4)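 Pooled mixed-sex cryopreserved human hepatocytes (1 million cells/mL) in Leibovitz L-15 at 37 °C, compound at 10 μM in duplicate. Sampled at 0 and 60 min. Protein-free supernatant evaporated under nitrogen, reconstituted in mobile phase and analysed by LC−MS/MS. Cell-free medium incubation for 60 min as control.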

[7] = MRTlast in Sprague-Dawley rat lung at 1 umol/kg, it administered as micronized powder measured up to 24 hrs post dose by electrospray LC-MS analysis; format: ADME, tissue-based; conditions: inhaled or intranasal; summary of the method: as §3
[8] = Stability in human hepatocytes assessed as parent compound remaining at 10 uM after 60 mins by LC-MS/MS analysis; format: ADME, cell-based, Hepatocyte; conditions: read-out: Stability; summary of the method: as §4
[9] = molecular target: 3',5'-cyclic-AMP phosphodiesterase 4B (Homo sapiens, UniProt Q07343); assay: Inhibition of human recombinant PDE4B expressed insect sf9 cells by radiometric assay; summary of the method: as §2
Sequence of 3',5'-cyclic-AMP phosphodiesterase 4B (Q07343 whole entry): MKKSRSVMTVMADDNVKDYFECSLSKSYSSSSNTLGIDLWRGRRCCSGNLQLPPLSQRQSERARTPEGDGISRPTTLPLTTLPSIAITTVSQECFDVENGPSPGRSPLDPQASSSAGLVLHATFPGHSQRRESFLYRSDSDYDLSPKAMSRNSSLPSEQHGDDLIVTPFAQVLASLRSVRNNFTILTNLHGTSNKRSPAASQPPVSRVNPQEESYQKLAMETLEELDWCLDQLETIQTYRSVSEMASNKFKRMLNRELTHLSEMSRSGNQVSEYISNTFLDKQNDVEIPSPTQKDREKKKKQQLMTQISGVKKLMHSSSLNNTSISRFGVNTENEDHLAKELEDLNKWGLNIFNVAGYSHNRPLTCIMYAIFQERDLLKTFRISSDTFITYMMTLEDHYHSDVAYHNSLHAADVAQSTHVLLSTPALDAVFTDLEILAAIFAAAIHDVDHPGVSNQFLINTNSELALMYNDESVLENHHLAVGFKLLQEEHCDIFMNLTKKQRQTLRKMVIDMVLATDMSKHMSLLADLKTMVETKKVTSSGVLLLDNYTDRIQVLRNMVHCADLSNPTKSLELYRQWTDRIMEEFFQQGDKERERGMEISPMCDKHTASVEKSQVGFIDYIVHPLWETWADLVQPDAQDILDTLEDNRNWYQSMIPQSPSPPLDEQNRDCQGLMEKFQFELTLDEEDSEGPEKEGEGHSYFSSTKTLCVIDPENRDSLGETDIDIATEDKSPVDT

Cytochrome P450 2C19 = Cytochrome P450 2C19 (Homo sapiens, UniProt P33261); assay: Binding affinity to human liver microsomes CYP2C19 at 1 uM; format: ADME; summary of the method: as §1
Sequence of Cytochrome P450 2C19 (P33261 whole entry): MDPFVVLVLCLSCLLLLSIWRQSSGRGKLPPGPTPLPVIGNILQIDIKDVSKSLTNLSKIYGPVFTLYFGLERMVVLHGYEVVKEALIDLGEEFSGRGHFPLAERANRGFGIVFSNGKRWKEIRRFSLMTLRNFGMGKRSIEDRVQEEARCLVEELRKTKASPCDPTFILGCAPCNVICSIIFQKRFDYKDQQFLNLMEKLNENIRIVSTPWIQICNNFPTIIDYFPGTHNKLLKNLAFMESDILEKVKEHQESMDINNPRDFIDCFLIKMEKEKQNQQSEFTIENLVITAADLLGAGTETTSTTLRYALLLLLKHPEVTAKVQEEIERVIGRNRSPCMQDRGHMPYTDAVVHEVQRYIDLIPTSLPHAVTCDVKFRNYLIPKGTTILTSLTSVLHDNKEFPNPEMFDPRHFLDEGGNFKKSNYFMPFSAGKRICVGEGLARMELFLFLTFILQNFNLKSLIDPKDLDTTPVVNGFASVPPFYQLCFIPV

Rattus norvegicus [10] = assay: (§5) Anti-inflammatory activity in OVA-induced airway inflammation Brown Norway rat model assessed inhibition of inflammatory cell infiltration in bronchoalveolar lavage fluid at 1 umol/kg administered intratracheally as powder formulation 2 hrs before aerosolized OVA challenge measured at 24 hrs post aerosolized OVA challenge; format: functional
Summary of the method: (§6)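 Male Brown Norway rats sensitized i.p. with OVA (1 mg/rat) plus Al(OH)3 (100 mg/rat) in saline on 3 consecutive days. Challenged 2–3 weeks later with nose-only 1% OVA aerosol for 30 min. Lactose-blended dry powder (10 mg/kg total powder) insufflated intratracheally; dose taken from needle weight difference. BAL with 3 × 4 mL HBSS/EDTA/HEPES at 24 h; total and differential counts by automated counter. ED50 from fitted dose–response curve.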

Rattus norvegicus [11] = species: Rattus norvegicus; assay: Binding affinity to rat imidazoline I2 receptor; summary of the method: as §1
Rattus norvegicus [12] = assay: as §5, with “eosinophils recruitment” for “inflammatory cell infiltration”, “0.1” for “1”; format: functional; conditions: inhaled or nasal; summary of the method: as §6

Row | Activity [1] [%] | IC50 [2] [µM] | Activity [3] [%] | IC50 [4] [µM] | IC50 [5] [µM] | AUClast (Plasma) [pmol·h/g] | Drug metabolism [6] | MRT last at 24 h [7] [h] | remaining at 1 h, 10 µM [8] [%] | IC50 [9] [nM] | Activity (Cytochrome P450 2C19) [%] | Activity (Rattus norvegicus [11]) [%] | Structure (SMILES) | inhibition (Rattus norvegicus [10]) | inhibition in vivo at 0.1 µmol/kg (Rattus norvegicus [12]) [%]
1 | 76 | 3.46 | 50 | > 30 | 13.9 | 33.27 | Metabolite_Notdetected | 4.52 | 78 | 0.0881 | – | – | CN(C)C(=O)c1cccc(S(=O)(=O)N2CCC[C@H]2C(=O)O[C@@H](Cc2c(Cl)c[n+]([O-])cc2Cl)c2ccc(OC(F)F)c(OCC3CC3)c2)c1 (relative stereo) | – | –
2 | 94 | 0.66 | – | > 30 | 4.61 | 10.38 | – | 5.56 | 51 | 0.0278 | 69 | 60 | CN(C)C(=O)c1cccc(S(=O)(=O)N2CCS[C@H]2C(=O)O[C@@H](Cc2c(Cl)c[n+]([O-])cc2Cl)c2ccc(OC(F)F)c(OCC3CC3)c2)c1 | Active | 50
